From ChEMBL document CHEMBL1151821, “Macrocyclic peptidomimetic beta-secretase (BACE-1) inhibitors with activity in vivo” (Bioorg Med Chem Lett, 2009)
Blank lines part the entries; values can stand above or below the molecule they belong to.

Tests used:
Brain [1] = assay: Drug level in APP51/16 transgenic mouse brain expressing human APP at 100 umol/kg, po administered twice at 3 hrs interval measured after 7 hrs of last dose; settings: in vivo
[2] = Drug level in C57BL/6 mouse brain at 30 umol/kg, iv after 5 hrs; assay type: ADME, organism-based; settings: read-out: Drug uptake
Method in brief: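 C57BL/6 mice, single i.v. dose of 30 µmol/kg. Compound levels in brain and plasma followed over 5 h; brain:plasma ratio from 5 min to 5 h.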

Brain [3] = assay: Drug level in APP51/16 transgenic mouse brain expressing human APP at 30 umol/kg, iv after 5 hrs; assay type: ADME, organism-based; settings: in vivo
Method in brief: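 Single i.v. dose of 30 µmol/kg in APP51/16 transgenic mice (human APP, brain-specific promoter), sacrificed 5 h after dosing. Compound level measured in brain.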

in vivo [4] = settings: C57BL/6, mouse, brain/plasma, iv, 30 umol/kg
in vivo [5] = settings: C57BL/6, mouse, brain/plasma, iv, 30 umol/kg; remark: listed apart in the source
Brain [6] = assay: Drug level in APP51/16 transgenic mouse brain expressing human APP at 30 umol/kg, iv administered twice at 2 hrs interval measured after 3 hrs of last dose; settings: in vivo

Drug uptake (Brain [1]): 1.5 µmol/kg
SMILES: CC(C)c1ccc2c(c1)[C@@H](NC[C@@H](O)[C@@H]1C[C@H](C)CCCCCCCCC(=O)N(C)[C@@H](C)C(=O)N1)CC(C)(C)O2

SMILES: CC(C)c1cccc(CNC[C@@H](O)[C@@H]2C[C@H](C)CCCCCCCCC(=O)N(C)[C@@H](C)C(=O)N2)c1
concentration at 5 h [2]: > 1 µM
Drug uptake (Brain [3]): 1.3 µmol/kg
Kp at 5 min (in vivo [4]): 1.5
Kp at 5 h (in vivo [5]): 4
Drug uptake (Brain [6]): 4.3 µmol/kg
